Active and inactive are the calls of the source. The calls are words filed in the database; no cut-off is given here.
Legend:
[1] = molecular target: T1, Phosphatidylinositol 4,5-bisphosphate 3-kinase catalytic subunit delta isoform (Homo sapiens) (UniProt O00329); assay: Inhibition of PIK3CD ATP labeling site in human A-375 cells at 5 uM by KiNativ Profiling analysis relative to control; type: cell-based
T1 sequence (whole entry): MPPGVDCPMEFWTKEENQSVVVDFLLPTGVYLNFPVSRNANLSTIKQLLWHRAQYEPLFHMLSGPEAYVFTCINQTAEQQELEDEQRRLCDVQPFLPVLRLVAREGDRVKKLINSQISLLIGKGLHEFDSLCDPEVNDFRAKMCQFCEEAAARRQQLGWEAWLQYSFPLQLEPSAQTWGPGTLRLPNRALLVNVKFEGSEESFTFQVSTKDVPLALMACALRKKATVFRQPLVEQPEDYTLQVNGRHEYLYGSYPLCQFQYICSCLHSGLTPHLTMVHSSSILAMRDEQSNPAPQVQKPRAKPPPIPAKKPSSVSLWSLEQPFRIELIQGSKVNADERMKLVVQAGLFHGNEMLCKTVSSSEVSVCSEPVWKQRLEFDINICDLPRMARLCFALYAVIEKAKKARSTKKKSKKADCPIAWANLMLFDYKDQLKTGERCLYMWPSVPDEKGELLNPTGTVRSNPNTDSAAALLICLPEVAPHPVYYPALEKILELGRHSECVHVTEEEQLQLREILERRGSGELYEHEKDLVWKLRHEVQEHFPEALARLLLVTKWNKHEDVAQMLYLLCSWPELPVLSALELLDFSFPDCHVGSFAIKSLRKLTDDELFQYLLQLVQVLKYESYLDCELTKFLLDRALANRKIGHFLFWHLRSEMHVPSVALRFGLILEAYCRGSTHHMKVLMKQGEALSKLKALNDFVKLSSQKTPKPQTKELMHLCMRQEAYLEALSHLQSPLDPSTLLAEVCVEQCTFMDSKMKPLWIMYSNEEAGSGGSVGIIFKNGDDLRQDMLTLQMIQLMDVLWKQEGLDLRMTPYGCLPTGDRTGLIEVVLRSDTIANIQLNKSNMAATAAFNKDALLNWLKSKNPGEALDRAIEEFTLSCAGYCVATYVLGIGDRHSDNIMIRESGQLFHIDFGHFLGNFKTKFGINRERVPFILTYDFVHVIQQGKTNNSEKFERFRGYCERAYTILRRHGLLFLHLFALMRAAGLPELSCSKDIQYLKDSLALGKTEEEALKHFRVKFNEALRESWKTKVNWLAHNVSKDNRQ

[2] = molecular target: Mitogen-activated protein kinase 3 (Homo sapiens) (UniProt P27361); assay: Inhibition of ERK1 (unknown origin) at 1 uM by Ambit Kinomescan binding assay relative to control; values are per cent of control
Sequence of Mitogen-activated protein kinase 3 (Homo sapiens) (P27361 whole entry): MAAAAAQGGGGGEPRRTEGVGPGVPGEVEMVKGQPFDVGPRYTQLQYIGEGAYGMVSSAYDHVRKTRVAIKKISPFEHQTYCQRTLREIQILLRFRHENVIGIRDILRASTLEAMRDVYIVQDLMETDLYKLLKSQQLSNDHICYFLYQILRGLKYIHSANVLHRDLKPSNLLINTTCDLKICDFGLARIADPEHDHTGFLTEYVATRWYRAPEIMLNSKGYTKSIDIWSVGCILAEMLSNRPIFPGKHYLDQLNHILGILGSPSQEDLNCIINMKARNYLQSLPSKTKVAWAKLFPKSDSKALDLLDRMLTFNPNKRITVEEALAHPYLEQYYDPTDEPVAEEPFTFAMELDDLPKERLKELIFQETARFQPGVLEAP

[3] = molecular target: Serine/threonine-protein kinase Nek5 (Homo sapiens) (UniProt Q6P3R8); assay: Inhibition of NEK5 (unknown origin) at 1 uM by Ambit Kinomescan binding assay relative to control; values are per cent of control
Sequence of Serine/threonine-protein kinase Nek5 (Homo sapiens) (Q6P3R8 whole entry): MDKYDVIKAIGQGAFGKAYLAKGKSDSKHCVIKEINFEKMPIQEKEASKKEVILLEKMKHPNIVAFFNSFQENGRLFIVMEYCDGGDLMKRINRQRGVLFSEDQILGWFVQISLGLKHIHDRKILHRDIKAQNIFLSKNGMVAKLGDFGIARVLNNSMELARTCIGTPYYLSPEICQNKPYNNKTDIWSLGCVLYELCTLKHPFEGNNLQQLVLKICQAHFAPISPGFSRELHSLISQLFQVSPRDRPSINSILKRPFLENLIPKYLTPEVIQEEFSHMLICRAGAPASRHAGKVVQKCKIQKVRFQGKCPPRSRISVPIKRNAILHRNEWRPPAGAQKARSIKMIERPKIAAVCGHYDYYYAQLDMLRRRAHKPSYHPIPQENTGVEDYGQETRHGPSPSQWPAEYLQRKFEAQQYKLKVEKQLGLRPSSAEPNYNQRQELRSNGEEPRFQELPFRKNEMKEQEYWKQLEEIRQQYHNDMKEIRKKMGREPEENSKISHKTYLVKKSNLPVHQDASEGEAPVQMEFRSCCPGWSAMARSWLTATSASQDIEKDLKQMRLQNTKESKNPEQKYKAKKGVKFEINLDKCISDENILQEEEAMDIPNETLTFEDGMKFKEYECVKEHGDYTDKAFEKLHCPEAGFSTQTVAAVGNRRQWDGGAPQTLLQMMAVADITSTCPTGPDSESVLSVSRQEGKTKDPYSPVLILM

[4] = molecular target: Serine/threonine-protein kinase PAK 6 (Homo sapiens) (UniProt Q9NQU5); assay: Inhibition of PAK6 (unknown origin) at 1 uM by Ambit Kinomescan binding assay relative to control; values are per cent of control
Sequence of Serine/threonine-protein kinase PAK 6 (Homo sapiens) (Q9NQU5 whole entry, looked up): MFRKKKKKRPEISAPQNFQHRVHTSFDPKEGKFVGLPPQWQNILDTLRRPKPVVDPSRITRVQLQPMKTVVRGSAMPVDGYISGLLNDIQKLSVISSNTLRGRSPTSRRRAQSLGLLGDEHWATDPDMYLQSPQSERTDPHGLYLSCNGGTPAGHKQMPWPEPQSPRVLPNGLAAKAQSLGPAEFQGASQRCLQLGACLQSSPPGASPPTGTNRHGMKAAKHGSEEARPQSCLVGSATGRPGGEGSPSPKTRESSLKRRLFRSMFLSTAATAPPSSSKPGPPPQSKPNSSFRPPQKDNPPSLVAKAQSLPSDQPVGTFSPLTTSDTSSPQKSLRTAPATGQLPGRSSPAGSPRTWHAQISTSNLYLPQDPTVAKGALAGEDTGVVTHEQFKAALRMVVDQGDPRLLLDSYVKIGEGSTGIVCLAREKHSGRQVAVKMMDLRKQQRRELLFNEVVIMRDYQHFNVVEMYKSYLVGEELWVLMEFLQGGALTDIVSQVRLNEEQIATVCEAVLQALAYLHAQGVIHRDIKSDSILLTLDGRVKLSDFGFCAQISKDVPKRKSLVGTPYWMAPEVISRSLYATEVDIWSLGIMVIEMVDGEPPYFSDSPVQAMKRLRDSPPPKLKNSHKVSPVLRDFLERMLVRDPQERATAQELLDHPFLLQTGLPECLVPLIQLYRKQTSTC

[5] = molecular target: Ephrin type-A receptor 1 (Homo sapiens) (UniProt P21709); assay: Inhibition of EPHA1 (unknown origin) at 10 uM by Ambit Kinomescan binding assay
Sequence of Ephrin type-A receptor 1 (Homo sapiens) (P21709 whole entry): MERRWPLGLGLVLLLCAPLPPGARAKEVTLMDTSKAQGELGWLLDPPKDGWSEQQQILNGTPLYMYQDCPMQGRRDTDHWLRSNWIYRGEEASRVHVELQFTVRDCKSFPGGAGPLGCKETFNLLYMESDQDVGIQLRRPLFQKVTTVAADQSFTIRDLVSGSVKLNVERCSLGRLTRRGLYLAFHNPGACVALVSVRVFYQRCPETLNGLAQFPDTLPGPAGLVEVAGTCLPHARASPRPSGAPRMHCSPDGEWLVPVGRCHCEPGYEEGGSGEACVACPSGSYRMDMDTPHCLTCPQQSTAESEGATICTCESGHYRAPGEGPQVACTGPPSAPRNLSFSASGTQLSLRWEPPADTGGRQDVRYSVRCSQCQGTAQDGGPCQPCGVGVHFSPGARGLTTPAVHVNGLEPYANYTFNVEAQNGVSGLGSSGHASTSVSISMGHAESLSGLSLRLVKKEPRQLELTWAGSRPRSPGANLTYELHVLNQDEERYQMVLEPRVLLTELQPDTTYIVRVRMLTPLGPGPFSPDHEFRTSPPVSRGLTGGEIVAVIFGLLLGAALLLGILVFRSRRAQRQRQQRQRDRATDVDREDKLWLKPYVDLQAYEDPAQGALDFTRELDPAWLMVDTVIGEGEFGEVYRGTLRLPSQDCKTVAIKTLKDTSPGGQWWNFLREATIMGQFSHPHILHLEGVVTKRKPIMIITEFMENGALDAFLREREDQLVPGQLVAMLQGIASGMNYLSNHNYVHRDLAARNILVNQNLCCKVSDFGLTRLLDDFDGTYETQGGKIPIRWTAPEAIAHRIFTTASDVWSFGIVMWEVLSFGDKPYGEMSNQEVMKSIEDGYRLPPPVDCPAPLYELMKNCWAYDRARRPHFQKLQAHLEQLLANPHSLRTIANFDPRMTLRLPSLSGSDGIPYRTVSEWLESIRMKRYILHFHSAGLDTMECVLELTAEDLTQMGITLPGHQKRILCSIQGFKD

[6] = molecular target: T2, Mitogen-activated protein kinase kinase kinase 3 (Homo sapiens) (UniProt Q99759); assay: Inhibition of MAP3K3 (unknown origin) at 10 uM by Ambit Kinomescan binding assay relative to control
T2 sequence (whole entry): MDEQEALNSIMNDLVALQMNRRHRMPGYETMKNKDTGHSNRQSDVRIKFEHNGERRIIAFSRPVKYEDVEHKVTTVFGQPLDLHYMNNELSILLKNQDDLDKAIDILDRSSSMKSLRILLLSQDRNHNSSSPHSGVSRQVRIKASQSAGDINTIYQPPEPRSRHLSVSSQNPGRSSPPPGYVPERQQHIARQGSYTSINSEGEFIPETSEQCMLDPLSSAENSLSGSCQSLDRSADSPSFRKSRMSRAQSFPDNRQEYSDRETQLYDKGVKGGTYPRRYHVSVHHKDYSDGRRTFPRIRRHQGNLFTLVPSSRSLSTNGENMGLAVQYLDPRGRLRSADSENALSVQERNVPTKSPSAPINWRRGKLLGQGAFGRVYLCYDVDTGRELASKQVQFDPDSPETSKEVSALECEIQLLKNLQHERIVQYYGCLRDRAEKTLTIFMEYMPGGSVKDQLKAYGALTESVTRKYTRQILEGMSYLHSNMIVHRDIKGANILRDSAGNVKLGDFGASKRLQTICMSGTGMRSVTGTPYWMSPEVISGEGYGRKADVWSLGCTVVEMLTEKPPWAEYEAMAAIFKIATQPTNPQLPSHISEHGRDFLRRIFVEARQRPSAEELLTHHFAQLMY

[7] = molecular target: Serine/threonine-protein kinase Nek5 (Homo sapiens) (UniProt Q6P3R8); assay: Inhibition of NEK5 (unknown origin) at 10 uM by Ambit Kinomescan binding assay
[8] = molecular target: Rho-associated protein kinase 2 (Homo sapiens) (UniProt O75116); assay: Inhibition of ROCK2 Lys2 labeling site in human A-375 cells at 0.5 uM by KiNativ Profiling analysis relative to control; type: cell-based
Sequence of Rho-associated protein kinase 2 (Homo sapiens) (O75116 whole entry, looked up): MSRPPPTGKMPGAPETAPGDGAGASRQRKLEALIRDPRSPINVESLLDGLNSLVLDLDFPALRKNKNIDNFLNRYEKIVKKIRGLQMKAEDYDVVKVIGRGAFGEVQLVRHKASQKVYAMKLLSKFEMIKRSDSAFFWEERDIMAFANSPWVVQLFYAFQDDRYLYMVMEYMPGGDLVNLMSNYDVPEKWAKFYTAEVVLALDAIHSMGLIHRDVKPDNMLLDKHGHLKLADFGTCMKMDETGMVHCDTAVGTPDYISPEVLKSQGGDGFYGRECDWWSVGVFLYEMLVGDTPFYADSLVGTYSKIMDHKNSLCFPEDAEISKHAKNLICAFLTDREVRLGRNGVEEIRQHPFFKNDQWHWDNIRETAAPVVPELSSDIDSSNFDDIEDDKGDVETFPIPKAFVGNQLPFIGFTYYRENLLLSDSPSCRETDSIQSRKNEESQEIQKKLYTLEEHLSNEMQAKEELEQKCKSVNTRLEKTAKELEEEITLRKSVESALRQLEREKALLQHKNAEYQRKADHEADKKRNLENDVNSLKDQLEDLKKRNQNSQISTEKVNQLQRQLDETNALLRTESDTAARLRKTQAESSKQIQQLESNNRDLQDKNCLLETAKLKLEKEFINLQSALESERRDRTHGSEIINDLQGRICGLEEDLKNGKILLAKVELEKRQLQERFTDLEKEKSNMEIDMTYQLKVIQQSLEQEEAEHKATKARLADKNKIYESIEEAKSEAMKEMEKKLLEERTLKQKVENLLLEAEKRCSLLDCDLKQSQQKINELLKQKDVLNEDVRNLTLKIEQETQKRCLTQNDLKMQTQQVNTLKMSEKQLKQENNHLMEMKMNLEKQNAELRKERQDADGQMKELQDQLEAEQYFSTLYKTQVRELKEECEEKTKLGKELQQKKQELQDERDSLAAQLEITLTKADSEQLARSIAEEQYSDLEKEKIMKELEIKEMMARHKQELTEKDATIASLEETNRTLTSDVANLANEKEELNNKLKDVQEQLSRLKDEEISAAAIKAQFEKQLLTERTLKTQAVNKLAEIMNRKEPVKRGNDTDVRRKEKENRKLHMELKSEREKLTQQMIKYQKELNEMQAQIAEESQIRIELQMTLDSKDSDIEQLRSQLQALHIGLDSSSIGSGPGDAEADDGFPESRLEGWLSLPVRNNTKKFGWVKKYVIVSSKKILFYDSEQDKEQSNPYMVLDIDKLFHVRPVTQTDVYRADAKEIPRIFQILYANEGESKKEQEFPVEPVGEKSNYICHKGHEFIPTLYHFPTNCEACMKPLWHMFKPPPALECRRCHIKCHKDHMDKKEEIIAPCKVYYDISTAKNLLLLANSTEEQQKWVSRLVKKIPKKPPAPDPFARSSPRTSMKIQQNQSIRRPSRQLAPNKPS
Procedure, shortened: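 Live A375 melanoma cells treated with compound at 5 or 0.5 μM, then lysed. Lysate kinases were labeled with a lysine-reactive ATP or ADP-biotin probe. Inhibition was read as protection of labeling sites from the probe.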

[9] = molecular target: Serine/threonine-protein kinase Nek7 (Homo sapiens) (UniProt Q8TDX7); assay: Inhibition of NEK7 K1 labeling site in human Huh-7 cells at 10 uM by KiNativ Profiling analysis relative to control; type: cell-based
[10] = Inhibition of TLK1/2 K2 labeling site in human Huh-7 cells at 10 uM by KiNativ Profiling analysis relative to control; details: condition cancer
[11] = molecular target: Mitogen-activated protein kinase 11 (Homo sapiens) (UniProt Q15759); assay: Inhibition of p38beta (unknown origin) at 10 uM by Ambit Kinomescan binding assay relative to control; values are per cent of control
Sequence of Mitogen-activated protein kinase 11 (Homo sapiens) (Q15759 whole entry): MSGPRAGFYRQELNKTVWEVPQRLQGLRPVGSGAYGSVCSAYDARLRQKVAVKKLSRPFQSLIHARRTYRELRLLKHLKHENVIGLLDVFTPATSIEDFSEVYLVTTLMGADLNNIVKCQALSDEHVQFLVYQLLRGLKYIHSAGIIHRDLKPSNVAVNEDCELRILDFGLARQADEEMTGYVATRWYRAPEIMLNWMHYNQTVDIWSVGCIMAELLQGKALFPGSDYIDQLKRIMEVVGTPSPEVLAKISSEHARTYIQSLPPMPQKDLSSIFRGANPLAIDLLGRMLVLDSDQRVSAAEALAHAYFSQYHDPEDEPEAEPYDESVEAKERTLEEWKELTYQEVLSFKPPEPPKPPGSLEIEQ

[12] = molecular target: Cyclin-dependent kinase 5 (Homo sapiens) (UniProt Q00535); assay: Inhibition of CDK5 Lys2 labeling site harbouring DLKPQNLLINR in human Huh-7 cell lysate at 1 uM by KiNativ Profiling analysis relative to control; type: subcellular
Sequence of Cyclin-dependent kinase 5 (Homo sapiens) (Q00535 whole entry, looked up): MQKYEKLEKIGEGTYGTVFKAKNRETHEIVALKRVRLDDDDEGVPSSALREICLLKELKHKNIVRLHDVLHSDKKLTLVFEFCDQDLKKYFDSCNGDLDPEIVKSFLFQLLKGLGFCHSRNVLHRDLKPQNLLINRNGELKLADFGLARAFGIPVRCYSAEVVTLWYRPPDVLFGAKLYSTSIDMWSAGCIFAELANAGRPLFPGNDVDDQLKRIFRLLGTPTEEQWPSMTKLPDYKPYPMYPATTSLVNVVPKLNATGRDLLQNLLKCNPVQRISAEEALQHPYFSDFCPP

[13] = molecular target: DNA-PK/Ku70/Ku85 (Homo sapiens) (UniProt P78527+P12956+P13010); assay: Inhibition of DNAPK ATP labeling site harbouring EHPFLVKGGEDLR in human Huh-7 cell lysate at 1 uM by KiNativ Profiling analysis relative to control; type: subcellular
[14] = molecular target: Serine/threonine-protein kinase PLK1 (Homo sapiens) (UniProt P53350); assay: Inhibition of PLK1 Lys2 labeling site harbouring VIHRDLKLGNLFLNEDLEVK in human Huh-7 cell lysate at 1 uM by KiNativ Profiling analysis relative to control; type: subcellular

SMILES: CCN1CCN(Cc2ccc(NC(=O)c3ccc(C)c(/C=C/c4cnc5[nH]ccc5c4OC)c3)cc2C(F)(F)F)CC1
- inhibition [1]: 21.3%
- residual activity [2]: 100%
- residual activity [3]: 47%
- residual activity [4]: 100%

SMILES: CCN1CCN(Cc2ccc(NC(=O)c3ccc(C)c(Oc4ccnc5[nH]ccc45)c3)cc2C(F)(F)F)CC1
- inhibition [5]: inactive
- inhibition [6]: 12%
- inhibition [7]: inactive
- inhibition [8]: 2.3%
- inhibition [9]: -8.8%
- inhibition at 10 µM [10]: -23.9%
- percent of control [11]: 0%

SMILES: CNc1cc(Oc2cc(C(=O)Nc3cc(N4CCN(C)CC4)cc(C(F)(F)F)c3)ccc2C)ncn1
- inhibition [12]: 2.6%
- inhibition [13]: -6.7%
- inhibition [14]: 10.8%

— ChEMBL document CHEMBL5696442, “Discovery of type II inhibitors of TGFβ-activated kinase 1 (TAK1) and mitogen-activated protein kinase kinase kinase kinase 2 (MAP4K2)” (J Med Chem, 2015)
